Experimental findings from ChEMBL document CHEMBL1134641, “Progress toward the development of a safe and effective agent for treating reentrant cardiac arrhythmias: synthesis and evaluation of ibutilide analogues with enhanced metabolic stability and diminished proarrhythmic potential” (2001) are described below.

Test [1] is filed under the species Oryctolagus cuniculus. The test can be described thus: Mean dose at which EADs (early after depolarizations) began to develop in rabbits. The class given is functional. An outline of the steps:
(§1)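 Male New Zealand white rabbits (2.5-3.5 kg), anesthetized and instrumented. Methoxamine infused at 10 µg/kg/min; baseline taken after 15 min. Compound in 0.1 M fumaric acid/EtOH diluted with saline, infused IV at 5 mg/kg over 30 min. Readouts: QTc and MAPD90 maxima vs methoxamine baseline, with accumulated dose, and dose at EAD or PVT onset. ANOVA, p ≤ 0.05.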

The species named for test [2] is Oryctolagus cuniculus. The test can be described thus: Maximum increase in the ventricular monophasic action potential duration at 90% repolarization from the methoxamine infusion baseline in rabbits. It counts as functional, Cardiac ventricle. In a few lines: as §1
The species entered for test [3] is Oryctolagus cuniculus. The test is described as follows: Mean dose of test compound at which a statistically significant increase was first observed and the dose for the maximum increase in QTc interval in rabbits (0.1-1.0). The class given is functional. In a few lines: (§2)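 Male New Zealand white rabbits (2.5-3.5 kg), anesthetized and instrumented. Methoxamine infused at 10 µg/kg/min; methoxamine baseline taken after 15 min. Compound, dissolved in 0.1 M fumaric acid in absolute EtOH and diluted with saline, given as a continuous iv infusion of 5 mg/kg over 30 min. QTc (QT/√RR) and MAPD90 followed over time; cumulative mg/kg dose recorded at first significant rise (one-way ANOVA, p≤0.05) and at maximum rise.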

For test [4], the species on record is Oryctolagus cuniculus. The test is described as follows: Mean dose at which PVTs (Polymorphic ventricular tachyarrhythmias) were observed in rabbits. The class given is functional, Cardiac ventricle. An outline of the steps: as §1
Test [5] is filed under the species Oryctolagus cuniculus. The test is described as follows: Mean dose of test compound at which a statistically significant increase was first observed and the dose for the maximum increase in MAPD90 in rabbits (0.1-0.25). It counts as functional. An outline of the steps:
as §1

The test system of test [6] is Oryctolagus cuniculus. The test can be described thus: In vivo evaluation of potential efficacy observed as the maximum increase in QTc interval from the methoxamine infusion baseline in rabbits. The class given is functional. An outline of the steps: as §1
The species named for another test is Homo sapiens. The test can be described thus: Metabolic stability in relative to 31E observed on incubation with human liver microsomes. It counts as functional. The following applies: Microsome. In a few lines:
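Pooled human liver microsomes, 1 mg protein/mL, in 50 mM potassium phosphate pH 7.4. Substrate at 0.4-0.5 µM final; preincubated at 37 °C, then started with an NADPH-generating system (isocitrate/isocitrate dehydrogenase). Aliquots taken up to 20 min and quenched in acetonitrile. Remaining substrate measured by reversed-phase HPLC with fluorescence detection. Log-concentration vs time slope taken; ratio reported as reference slope/test slope; values >20 treated as stable. Three experiments.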
In general terms: Microsomes from liver hold many membrane-bound enzymes, among them those of drug oxidation.

Test [7] is filed under the species Oryctolagus cuniculus. The test can be described thus: Mean dose of test compound at which a statistically significant increase was first observed and the dose for the maximum increase in QTc interval in rabbits. The class given is functional. In a few lines: as §2
Test [8] is filed under the species Oryctolagus cuniculus. The test can be described thus: Mean dose of test compound at which a statistically significant increase was first observed and the dose for the maximum increase in MAPD90 in rabbits. It counts as functional. In a few lines:
as §1

For test [9], the species on record is Oryctolagus cuniculus. The test can be described thus: Mean dose of test compound at which a statistically significant increase was first observed and the dose for the maximum increase in MAPD90 in rabbits (0.25-5.0). It counts as functional. In a few lines: as §2
The species entered for test [10] is Oryctolagus cuniculus. The test is described as follows: Mean dose of test compound at which a statistically significant increase was first observed and the dose for the maximum increase in QTc interval in rabbits (0.25-5.0). The class given is functional. In a few lines:
as §2

Test [11] is filed under the species Oryctolagus cuniculus. The test is described as follows: Mean dose of test compound at which a statistically significant increase was first observed and the dose for the maximum increase in MAPD90 in rabbits (0.5-1.0). It counts as functional. An outline of the steps:
as §2

The species named for test [12] is Oryctolagus cuniculus. The test can be described thus: Mean dose of test compound at which a statistically significant increase was first observed and the dose for the maximum increase in QTc interval in rabbits (0.1-0.5). It counts as functional. An outline of the steps: as §2
The species named for test [13] is Oryctolagus cuniculus. The test is described as follows: Mean dose of test compound at which a statistically significant increase was first observed and the dose for the maximum increase in MAPD90 in rabbits (0.1-2.0). It counts as functional. In a few lines: as §1
For test [14], the species on record is Oryctolagus cuniculus. The test is described as follows: Mean dose of test compound at which a statistically significant increase was first observed and the dose for the maximum increase in QTc interval in rabbits (0.1-0.25). The class given is functional. In a few lines: as §2
For test [15], the species on record is Oryctolagus cuniculus. The test can be described thus: Mean dose of test compound at which a statistically significant increase was first observed and the dose for the maximum increase in MAPD90 in rabbits (0.1-0.5). The class given is functional. In a few lines: as §1
For test [16], the species on record is Oryctolagus cuniculus. The test can be described thus: Mean dose of test compound at which a statistically significant increase was first observed and the dose for the maximum increase in MAPD90 in rabbits (0.5-2.0). The class given is functional. In a few lines: as §2
The species entered for test [17] is Oryctolagus cuniculus. The test is described as follows: Mean dose of test compound at which a statistically significant increase was first observed and the dose for the maximum increase in MAPD90 in rabbits (0.1-5.0). The class given is functional. An outline of the steps:
as §1

Test [18] is filed under the species Oryctolagus cuniculus. The test is described as follows: Mean dose of test compound at which a statistically significant increase was first observed and the dose for the maximum increase in MAPD90 in rabbits (0.25-1.0). It counts as functional. In a few lines:
as §2

On to `CCN(CCCCCC(C)(F)F)CCC[C@H](O)c1ccc(NS(C)(=O)=O)cc1`, for which the Dose stood at 0.3 mg/kg in the test filed under Oryctolagus cuniculus [1], 1 mg/kg in the test listed under Oryctolagus cuniculus [3], 0.3 mg/kg in the test listed under Oryctolagus cuniculus [4] and 0.25 mg/kg in the test listed under Oryctolagus cuniculus [5]. The compound further showed an MAPD90 in the test listed under Oryctolagus cuniculus [2] of 92 ms. The compound further registered a QTc interval in the test with Oryctolagus cuniculus [6] of 106 ms.

`CCN(CCCCCCC(F)F)CCCC(O)c1ccc(NS(C)(=O)=O)cc1` (stereo unspecified): the Dose is 0.3 mg/kg in the test listed under Oryctolagus cuniculus [1], 0.3 mg/kg in the test listed under Oryctolagus cuniculus [4], 0.25 mg/kg in the test listed under Oryctolagus cuniculus [7] and 0.25 mg/kg in the test listed under Oryctolagus cuniculus [8]. Besides, the MAPD90 in the test filed under Oryctolagus cuniculus [2] turned out to be 48 ms. This compound also displayed a QTc interval in the test on Oryctolagus cuniculus [6] of 71 ms. In the test filed under Homo sapiens, the Metabolic stability relative to 31E was greater than 2000%.

Regarding `CCCCCCCN(CC)CCC[C@H](O)c1ccc(NS(C)(=O)=O)cc1`, the Dose worked out at 1.6 mg/kg in the test filed under Oryctolagus cuniculus [1], 0.2 mg/kg in the test listed under Oryctolagus cuniculus [4], 5 mg/kg in the test listed under Oryctolagus cuniculus [9] and 0.25 mg/kg in the test filed under Oryctolagus cuniculus [7]. This compound also came in with an MAPD90 in the test filed under Oryctolagus cuniculus [2] of 105 ms. The same compound yielded a QTc interval in the test on Oryctolagus cuniculus [6] of 145 ms.

For the compound `CCCCCCCN(CC)CCCC(O)c1ccc(NS(C)(=O)=O)cc1` (stereo unspecified) [IBUTILIDE], the Dose in the test listed under Oryctolagus cuniculus [1] amounted to 1.7 mg/kg; in the test filed under Oryctolagus cuniculus [10], 5 mg/kg; in the test listed under Oryctolagus cuniculus [11], 1 mg/kg; in the test listed under Oryctolagus cuniculus [4] it was 1 mg/kg. Also, in the test listed under Oryctolagus cuniculus [2], the MAPD90 worked out at 65 ms. Besides, the QTc interval with Oryctolagus cuniculus [6] turned out to be 85 ms.

`CCN(CCCCCCCF)CCCCc1ccc(NS(C)(=O)=O)cc1`: the Dose in the test filed under Oryctolagus cuniculus [1] was 1 mg/kg; in the test listed under Oryctolagus cuniculus [4], 0.1 mg/kg; in the test filed under Oryctolagus cuniculus [12] it was 0.5 mg/kg; in the test listed under Oryctolagus cuniculus [13] it was 2 mg/kg. In addition, the MAPD90 in the test listed under Oryctolagus cuniculus [2] was 52 ms. The compound further displayed a QTc interval in the test on Oryctolagus cuniculus [6] of 96 ms. The Metabolic stability relative to 31E in the test filed under Homo sapiens came to 100%.

Regarding `CCN(CCCCCCC(F)F)CCC[C@H](O)c1ccc(NS(C)(=O)=O)cc1`, the Dose in the test filed under Oryctolagus cuniculus [1] was determined as 0.5 mg/kg; in the test filed under Oryctolagus cuniculus [14] it was 0.25 mg/kg; in the test listed under Oryctolagus cuniculus [4] it was 0.25 mg/kg; in the test listed under Oryctolagus cuniculus [15] it was 0.5 mg/kg. The MAPD90 in the test listed under Oryctolagus cuniculus [2] is 58 ms. The compound further displayed a QTc interval in the test on Oryctolagus cuniculus [6] of 118 ms.

For the compound `CCN(CC/C=C/c1ccc(NS(C)(=O)=O)cc1)CCCCCC(C)F` (stereo unspecified), the Dose was found to be 0.3 mg/kg in the test listed under Oryctolagus cuniculus [1], 2 mg/kg in the test filed under Oryctolagus cuniculus [16], 1.5 mg/kg in the test filed under Oryctolagus cuniculus [4] and 2 mg/kg in the test listed under Oryctolagus cuniculus [7]. This compound also registered an MAPD90 in the test listed under Oryctolagus cuniculus [2] of 133 ms. For the same compound, in the test on Oryctolagus cuniculus [6], the QTc interval is listed as 75 ms. The compound further displayed a Metabolic stability relative to 31E in the test filed under Homo sapiens of 300%.

With `CCN(CCCCCCCF)CCC[C@H](O)c1ccc(NS(C)(=O)=O)cc1`, the Dose in the test listed under Oryctolagus cuniculus [1] turned out to be 0.25 mg/kg; in the test filed under Oryctolagus cuniculus [14], 0.25 mg/kg; in the test filed under Oryctolagus cuniculus [4] it was 0.9 mg/kg; in the test listed under Oryctolagus cuniculus [17], 5 mg/kg. For the same compound, the MAPD90 in the test listed under Oryctolagus cuniculus [2] stood at 76 ms. This compound showed a QTc interval with Oryctolagus cuniculus [6] of 105 ms. Also, in the test filed under Homo sapiens, the Metabolic stability relative to 31E was found to be 400%.

For the compound `CCN(CCCCCC(C)(C)F)CCCC(O)c1ccc(NS(C)(=O)=O)cc1` (stereo unspecified), the Dose in the test listed under Oryctolagus cuniculus [1] was found to be 0.9 mg/kg; in the test listed under Oryctolagus cuniculus [11] it was 1 mg/kg; in the test filed under Oryctolagus cuniculus [4] it was 0.25 mg/kg; in the test listed under Oryctolagus cuniculus [7] it was 0.25 mg/kg. Moreover, in the test filed under Oryctolagus cuniculus [2], the MAPD90 amounted to 96 ms. Further, in the test on Oryctolagus cuniculus [6], the QTc interval was found to be 136 ms. In the test listed under Homo sapiens, this compound returned a Metabolic stability relative to 31E greater than 2000%.

`CCCCCCCN(CC)CCC[C@@H](O)c1ccc(NS(C)(=O)=O)cc1`: the Dose in the test listed under Oryctolagus cuniculus [1] came out at 0.2 mg/kg; in the test filed under Oryctolagus cuniculus [4], 0.3 mg/kg; in the test listed under Oryctolagus cuniculus [18] it was 1 mg/kg; in the test listed under Oryctolagus cuniculus [7], 0.25 mg/kg. The MAPD90 in the test listed under Oryctolagus cuniculus [2] was determined as 69 ms. In the test on Oryctolagus cuniculus [6], this compound displayed a QTc interval of 112 ms. The Metabolic stability relative to 31E in the test listed under Homo sapiens stood at 100%.
